According to PMC8830944 (Molecular Diversity, 2022):
Converted amounts (≈) assume the structure as drawn.

What was measured:
PAMPA = assay type: in vitro ADME; details: for Papp at 5 h, 500 µM: pH 7.4
C. albicans = test: Antifungal MIC, liquid growth inhibition; assay type: cell-based; details: Candida albicans, 24 h, read-out: Antifungal activity, MIC90
Method in brief: (§1)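 Clinical isolates from patient specimens, one isolate per patient. Yeasts were grown in YPD at 37 °C for 16 h with 150 rpm shaking, then subcultured to OD 0.3. Inoculum was set to 0.5 McFarland and diluted 1:500 in RPMI 1640 […]. CLSI broth microdilution used final compound concentrations of 256–0.125 µg/mL. MIC90 is the concentration inhibiting 90% of the strains tested per species.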

C. tropicalis = test: Antifungal MIC, liquid growth inhibition; assay type: cell-based; details: Candida tropicalis, 24 h, read-out: Antifungal activity, MIC90
Method in brief: as §1

C. neoformans = test: Antifungal MIC, liquid growth inhibition; assay type: cell-based; details: Cryptococcus neoformans, 24 h, read-out: Antifungal activity, MIC90
Method in brief: as §1

Row | Papp at 5 h, 500 µM (PAMPA) [×10⁻⁶ cm/s] | Membrane retention (PAMPA; phosphatidylcholine in dodecane, pH 7.4, 5 h, r.t.) [%] | MIC90 (C. albicans) [µg/mL] | MIC90 (C. tropicalis) [µg/mL] | MIC90 (C. neoformans) [µg/mL] | Compound
1 | 1.84 | 3.2 |  |  |  | Cn1c(=O)c2c(ncn2C)n(C)c1=O [Caffeine]
2 | 0.3 |  |  |  |  | O=C(N[C@H](CO)[C@H](O)c1ccc([N+](=O)[O-])cc1)C(Cl)Cl [Chloramphenicol]
3 |  |  | 2 (≈ 6.53 µM) | 2 (≈ 6.53 µM) | 2 (≈ 6.53 µM) | OC(Cn1cncn1)(Cn1cncn1)c1ccc(F)cc1F [F, Fluconazole]
